# Source: PubChem BioAssay
# Sampled rows, rich in hits. Any-hit rate of the full collection: about 2.5%.
# PKA inh – inhibitors of human protein kinase A; inhibition, % at 6 µM; 0.1% of 65,000 active; P17612; PKA Kemptide phosphorylation, Kinase-Glo ATP luminescence;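 active = inhibition above the screen-wide mean inhibition plus 3 SD, cut at about 21% in these data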
# SF-1 act – activates the human nuclear receptor SF-1 | CHO-K1 Gal4-SF-1 LBD luciferase reporter; % increase over DMSO SF-1-specific signal | activation, % at 10 µM | 1.9% of 65,000 active;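 active = activation above the mean activation of all tested compounds plus 3 SD, cut at about 50% in these data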
#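 Material: CHO-K1 cells with Gal4–hSF-1 LBD chimera plus Gal4-driven luciferase / Input: 4,000 CHO-K1 cells per well / Incubation: compound exposure 20 h at 37 °C / Signal: luminescence read 15 min after SteadyLite luciferase reagent, after room-temperature equilibration / Read-out: percent activation versus DMSO / Benchmarks: DMSO negative control and −SF1 background wells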
# ROCK2 inh – ROCK2 (human) kinase inhibition | purified ROCK2, Kinase-Glo ATP depletion luminescence | 0.35% of 60,000 active | AID 604 | O75116 | inhibition, % at 6 µM;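 active = inhibition above the screen-wide mean inhibition plus 3 SD, cut at about 18% in these data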
# RORA act – activators of human nuclear receptor RORA; AID 560; 1.5% of 65,000 active; activation, % at 10 µM; CHO-K1 Gal4-RORA LBD luciferase reporter, luminescence; percent increase over mock-subtracted basal signal; P35398;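 active = activation above the mean of all tested compounds plus 3 SD, cut at about 49% in these data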
# MT1-MMP txn act – MT1-MMP promoter transcription activation; HT1080 MT1-MMP promoter luciferase reporter, luminescence, overnight; stronger effect = higher value; activation factor at 10 µM; 0.16% of 86,000 active; AID 750;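 active = activation factor of at least 2 for MT1-MMP transcription at 10 µM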
# JNK3 inh – inhibitors of human JNK3 kinase | inhibition, % at 8 µM | AID 746 | purified JNK3 kinase activity, HTS | 0.61% of 60,000 active | P53779; in the data active = inhibition above about 17%
# Target sequence (P53779 whole entry, looked up): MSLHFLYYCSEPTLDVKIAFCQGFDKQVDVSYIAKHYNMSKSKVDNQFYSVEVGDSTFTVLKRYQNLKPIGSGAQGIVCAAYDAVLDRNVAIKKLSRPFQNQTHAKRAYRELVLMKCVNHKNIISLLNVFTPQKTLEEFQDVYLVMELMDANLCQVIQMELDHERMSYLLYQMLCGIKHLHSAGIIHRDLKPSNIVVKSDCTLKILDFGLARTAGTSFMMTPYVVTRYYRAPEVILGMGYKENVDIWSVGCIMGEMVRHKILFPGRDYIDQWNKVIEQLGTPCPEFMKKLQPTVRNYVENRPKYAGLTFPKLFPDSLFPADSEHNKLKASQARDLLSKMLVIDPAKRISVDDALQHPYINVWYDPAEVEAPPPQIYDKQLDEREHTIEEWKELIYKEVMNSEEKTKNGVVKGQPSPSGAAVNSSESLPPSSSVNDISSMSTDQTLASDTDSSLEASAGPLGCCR
# Hits are given with their value; i = inactive; nt = no result shown.
SMILES,PKA inh,SF-1 act,ROCK2 inh,RORA act,MT1-MMP txn act,JNK3 inh
CCC(=O)Nc1ccc(C(=O)Cn2nc(C(=O)O)c3ccccc3c2=O)cc1,i,i,33,i,i,i
O=C(Nc1ccc2c(c1)OCO2)c1cccc(Cl)c1,i,67.0,i,i,i,i
O=C(Nc1ccc2c(c1)OCO2)c1ccc[n+]([O-])c1,nt,nt,nt,nt,i,nt
CCOc1cccc(C(=O)Nc2cccc(-c3nnc(-c4ccccc4)o3)c2)c1,i,i,i,i,i,i
COC(=O)c1ccc(C(NC(=O)OCc2ccccc2)/C(C)=C/[C@@H](C)C(=O)Nc2ccc(OC)cc2)cc1 (stereo not given in full),nt,nt,nt,nt,i,nt
COc1ccccc1-n1cnc2cc(NCc3ccco3)ccc21,i,56,i,50,i,i
COc1ccc(O)c(/C=N/c2sc(C)c(C)c2C#N)c1,nt,nt,nt,nt,i,nt
CC1(C)NC(=O)N(CCCOc2ccc(Br)cc2Cl)C1=O,i,64.9,i,i,i,i
CC(C)=C1C(=O)C(c2ccccc2)=C2CN3C(=O)N(CCc4ccccc4)C(=O)[C@]3(C)[C@H]21,nt,nt,nt,nt,i,nt
COc1ccc(NC(=O)CN(C)S(=O)(=O)c2cccs2)cc1,i,i,i,51.0,i,i
Cc1cnc(NC(=O)c2ccco2)s1,i,53,nt,71,i,nt
CCOc1ccc(N(CC(=O)Nc2ccc(OC)cc2)S(C)(=O)=O)cc1,i,i,i,60.6,i,i
O=C(NCCCCNC(=O)c1cccnc1)c1cccnc1,i,i,i,i,i,i
COc1ccc(C(=O)c2oc3ccccc3c2N)cc1,i,i,i,i,2.3,i
O=C(O)CCC(=O)N1CCN(c2nc3ccccc3s2)CC1,i,i,i,i,i,i
CCOC(=O)C1=C(C)N(CCCC(=O)O)C(=O)NC1c1ccc(C(F)(F)F)cc1 (stereo not given),nt,nt,nt,nt,i,nt
CCOC(=O)c1[nH]c2ccc(OC)cc2c1C,i,59,i,i,i,i
CCn1c(Cc2ccccc2)nnc1SCC(=O)Nc1ccc2c(c1)OCCO2,i,i,i,i,i,i
Cc1ccc2nc(-c3cccnc3)oc2c1,i,i,i,50,i,i
COc1cc2c(C(=O)NC3CCCCCC3)cn(C)c(=O)c2cc1OC,i,i,i,i,i,i
COC(=O)[C@@H]1C[C@H]1[C@@H](NC(=O)c1cc(C)nn1C)c1ccccc1,nt,nt,nt,nt,i,nt
CN(C)S(=O)(=O)c1ccc(NC(=O)c2ccccn2)cc1,i,74.0,i,56.7,i,i
O=C(CCn1c(=O)c2ccccc2n(CC(=O)NC2CCCC2)c1=O)NCCc1ccc(Cl)cc1,nt,nt,nt,nt,i,nt
Clc1ccc(-n2nnnc2-c2ccccc2)cc1,i,i,i,i,i,i
COc1cccc2cc(NC(=O)C3CCCCC3)c(=O)oc12,i,65.9,i,56.1,nt,i
SMILES,PKA inh,SF-1 act,ROCK2 inh,RORA act,MT1-MMP txn act,JNK3 inh
COc1ccc(C(=O)NC(C)c2nc3ccccc3[nH]2)cc1OC (stereo not given),i,i,nt,i,i,nt
CN(C)/C=N/c1sc2c(c1C#N)CCC2,i,i,i,i,i,i
CC(=O)c1cc(C#N)c(SCc2ccccc2C#N)nc1C,nt,nt,nt,nt,i,nt
Clc1ccc(-c2ccc(/C=N/Nc3cc(N4CCOCC4)nc(N4CCOCC4)n3)o2)cc1,nt,nt,nt,nt,i,nt
CC(=O)c1cccc(NC(=O)NCc2cccs2)c1,i,i,19.6,i,i,i
Clc1ccc(OCc2nnc(-c3ccccc3Br)o2)cc1,i,i,i,i,i,i
COc1cc(OC)cc(C(=O)Nc2nc3ccccc3[nH]2)c1,nt,nt,nt,nt,i,nt
Brc1ccc(-c2cn3cccnc3n2)cc1,i,i,i,53.0,i,i
CCN(CC)S(=O)(=O)c1ccc(NC(=O)c2ccccn2)cc1,i,55.0,i,48.6,i,i
c1ccc(Cn2c(-c3ccco3)nc3nc4ccccc4nc32)cc1,i,82,i,75,i,i
COc1ccc(S(=O)(=O)N2CCN(CC(=O)Nc3ccc(C)c(F)c3)CC2)cc1,i,i,i,i,i,i
CCCCn1nnnc1NCc1ccc(C)s1,nt,nt,nt,nt,i,nt
CCOC(=O)N1CCC(Nc2nc3ccccc3nc2NS(=O)(=O)c2ccc(Cl)cc2)CC1,i,54,i,i,i,i
CC1CCN(c2ccc(NC(=O)c3cccnc3)cc2)CC1,i,59,i,i,i,i
CCC(C)C(NS(=O)(=O)c1ccc(C)cc1)C(=O)NCCN1CCOCC1 (stereo not given),i,i,i,i,nt,i
CCCOc1ccc(-c2nc(=S)[nH][nH]2)cc1,nt,nt,nt,nt,i,nt
CC(=O)Nc1cccc(-c2nc3ccccc3c(=O)o2)c1,i,i,i,i,i,18.4
COC(=O)C1C(=O)c2c([nH]c(C(=O)OC3CCCCC3)c2C)CC1C (stereo not given),i,i,i,77.2,i,i
COc1ccc2nc3sc(C(=O)NCc4cccs4)c(N)c3cc2c1,i,74.4,i,i,i,i
C=CCOn1c(=O)c(-c2cc3ccccc3o2)[n+]([O-])c2ccccc21,i,77.4,i,i,i,i
CC1CN=C(c2cccn2Cc2ccc(F)cc2Cl)O1 (stereo not given),i,i,i,i,i,i
COc1ccc(-c2noc(N(C)CC(=O)Nc3cccc(C(F)(F)F)c3)n2)cc1,i,i,i,51.6,i,i
CC1(C)CC(NC(=O)c2coc(=O)c(Br)c2)CC(C)(C)N1,i,i,i,i,i,i
O=C(CC(SCCO)c1ccc2c(c1)OCO2)c1cccs1 (stereo not given),i,i,i,i,i,i
c1ccc(CSc2nnc(-c3c[nH]c4ccccc34)o2)cc1,i,i,i,79.6,i,i
SMILES,PKA inh,SF-1 act,ROCK2 inh,RORA act,MT1-MMP txn act,JNK3 inh
Cc1cccc(OCC(=O)N2CCC(c3ccccc3)C2)c1 (stereo not given),i,i,i,i,i,i
COC(=O)CSc1nnc(CNC(=O)Cc2ccccc2)n1-c1ccccc1OC,i,i,i,i,i,i
CC(=O)n1cc(-c2ccncc2)c2ccccc21,26.1,i,61.4,i,nt,i
COC(=O)c1ccc(-c2nc3ccccc3o2)cc1,i,i,i,i,i,i
Cc1ccc(C(=O)CSc2ccccn2)cc1,i,84,i,i,i,i
Cc1cc2c(c(=O)o1)C(C13C=CC(CC1)C3)C(C#N)=C(N)O2 (stereo not given),i,i,i,i,i,i
CC(=O)c1cc(C#N)c(SCc2ccncc2)nc1C,i,i,28,i,i,i
S=C(Nc1ccccc1)Nc1ccccc1C#Cc1ccccc1,nt,nt,nt,nt,i,nt
CC(C)c1nc(N2CCN(C(=O)c3ccccc3)CC2)c(C#N)c2c1COC(C)(C)C2,i,53.3,i,i,i,i
CCCCOC(=O)Nc1ccc2c(C)cc(=O)oc2c1,nt,nt,nt,nt,i,nt
CCN(CC)S(=O)(=O)c1cccc(-c2nc3n(n2)Cc2ccccc2-3)c1,i,61,i,i,i,i
COc1ccc(OCC(O)COc2ccc(C(=O)O)cc2)cc1 (stereo not given),i,i,i,i,i,i
CC(=O)Nc1ccc(S(=O)(=O)NCCc2ccc(F)cc2)cc1,nt,nt,nt,nt,i,nt
COc1cc(C)nc(OCCNS(=O)(=O)c2cc(C)ccc2C)n1,i,i,i,i,i,i
CC(=O)Nc1ccc(-c2nc3c(C)cccc3[nH]2)cc1,i,99.2,i,i,i,i
